Experimental data: ChEMBL document CHEMBL4196108, “5-Aroylindoles Act as Selective Histone Deacetylase 6 Inhibitors Ameliorating Alzheimer's Disease Phenotypes” (J Med Chem, 2018)
Active and inactive are the calls of the source. No cut-off for these calls is given here.

Key:
[1] = tested on: Mus musculus; assay: In vivo inhibition of HDAC6 in 3xTg-AD transgenic mouse brain hippocampal CA1 region assessed as downregulation of […] expression of beta-amyloid at 50 mg/kg, po administered daily for 3 months by Western blot analysis; type: functional, organism-based
[2] = target: T1, Protein deacetylase HDAC6 (Mus musculus) (UniProt Q9Z2V5); assay: Inhibition of HDAC6 in mouse Neuro-2a cells transfected with pCAX FLAG APP and pRK5-EGFP-Tau P301L plasmids assessed as increase in HSP70 protein expression 1 uM after 24 hrs by Western blot analysis; type: cell-based
T1 sequence (whole entry): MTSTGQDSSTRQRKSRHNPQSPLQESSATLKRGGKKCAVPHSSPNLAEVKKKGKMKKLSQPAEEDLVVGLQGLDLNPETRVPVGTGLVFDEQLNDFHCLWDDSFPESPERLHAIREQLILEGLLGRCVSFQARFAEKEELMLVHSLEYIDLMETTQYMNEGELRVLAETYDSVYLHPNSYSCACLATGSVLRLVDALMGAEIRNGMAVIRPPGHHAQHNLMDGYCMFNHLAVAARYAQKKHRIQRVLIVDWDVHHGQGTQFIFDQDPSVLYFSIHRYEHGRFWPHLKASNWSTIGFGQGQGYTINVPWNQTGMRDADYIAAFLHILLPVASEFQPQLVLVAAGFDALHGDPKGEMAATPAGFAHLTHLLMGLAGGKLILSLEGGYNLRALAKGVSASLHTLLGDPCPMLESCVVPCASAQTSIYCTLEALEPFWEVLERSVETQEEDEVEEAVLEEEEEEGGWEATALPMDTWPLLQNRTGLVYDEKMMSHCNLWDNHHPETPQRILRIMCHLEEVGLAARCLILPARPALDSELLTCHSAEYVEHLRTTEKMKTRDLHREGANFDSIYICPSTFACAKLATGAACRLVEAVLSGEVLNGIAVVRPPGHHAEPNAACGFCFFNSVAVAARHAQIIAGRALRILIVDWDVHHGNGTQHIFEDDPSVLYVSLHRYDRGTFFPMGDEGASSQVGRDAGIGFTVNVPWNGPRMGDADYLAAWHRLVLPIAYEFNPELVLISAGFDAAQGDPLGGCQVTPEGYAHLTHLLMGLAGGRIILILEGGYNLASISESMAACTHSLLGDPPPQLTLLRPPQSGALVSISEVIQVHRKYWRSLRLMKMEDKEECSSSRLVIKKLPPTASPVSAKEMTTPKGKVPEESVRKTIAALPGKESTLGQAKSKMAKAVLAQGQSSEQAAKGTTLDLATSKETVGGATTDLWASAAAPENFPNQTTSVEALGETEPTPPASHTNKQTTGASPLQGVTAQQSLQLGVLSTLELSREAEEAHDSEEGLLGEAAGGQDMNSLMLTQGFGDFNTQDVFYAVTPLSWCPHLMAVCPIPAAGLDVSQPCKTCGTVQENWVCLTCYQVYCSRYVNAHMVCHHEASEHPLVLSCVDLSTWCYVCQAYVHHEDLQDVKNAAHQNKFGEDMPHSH
Outline: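 SH-SY5Y and Neuro-2a cells cotransfected 24 h with APP695/Tau P301L plasmids, treated 24 h at 1 µM (ACY-1215 reference). 30 µg lysate immunoprecipitated overnight at 4 °C with anti-HDAC6 or anti-acetyl-lysine antibodies plus protein A/G beads, run on 8% SDS-PAGE, probed for Hsp90; Hsp70 by immunoblot. Three independent experiments.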

[3] = Toxicity in Balb/c mouse assessed as survival rate at 500 mg/kg, ip qd administered for 6 days followed by 1 week recovery (reference value: 100%); type: organism-based; conditions: in vivo
[4] = tested on: Rattus norvegicus; assay: In vivo inhibition of HDAC6 in Wistar rat brain hippocampal CA1 region assessed as downregulation of scopolamine-mediated increase in Tau phosphorylation at Ser396/Ser404 residues by immunohistochemical analysis; type: functional, organism-based
Outline: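 Male Wistar rats, 7 weeks old, dosed orally at 25 mg/kg in 1% carboxymethyl cellulose/0.5% Tween 80 once daily. Scopolamine 1 mg/kg i.p. 90 min before test trial (controls excluded). Morris water maze (hidden platform escape latency), elevated plus maze (started at open-arm end, time to closed arm), then CA1 phospho-tau Ser396/Ser404 immunohistochemistry.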

COc1ccc(C(=O)c2ccc3c(ccn3Cc3ccc(C(=O)NO)cc3)c2)cc1
inhibition [1]: Active
inhibition [2]: Active
survival [3]: 100%
inhibition [4]: Active
